According to article PMC3032979 (Structure (London, England : 1993), 2011):
Where two headings read alike, the source gives them in different places.

Key:
mCAR = conditions: LXRE response element, HepG2 cells; ref Huang et al., 2004; cited from earlier work
human CAR isoform = conditions: ref Huang et al., 2004; cited from earlier work
murine CAR = conditions: cited from earlier work
RXR LBD within CAR:RXR = assay: differential amide HDX MS, RXR portion of CAR:RXR; parameters: species or system human; conditions: 4°C, pH 8, 10–3600 seconds
CAR LBD within CAR:RXR = assay: differential amide HDX MS, CAR portion of CAR:RXR; parameters: species or system murine; conditions: for HDX kinetics versus unliganded CAR:RXR (in words): 4°C, pH 8, 10–3600 seconds
CAR:RXR [1] = biological target: T1, CAR:RXR (Mus musculus, UniProt O35627); assay: ITC, SRC1 box 2 peptide binding to wild-type CAR:RXR LBDs; parameters: species or system murine (mCAR LBD), human (RXR LBD); conditions: for affinity of ligand-bound CAR:RXR for SRC1 coactivator (in words): saturating meclizine versus TCPOBOP
(L343A)CAR:RXR = (L343A)CAR:RXR (Mus musculus, UniProt O35627, L343A); assay: ITC, SRC1 peptide binding to; parameters: species or system murine (mCAR LBD), human (RXR LBD); conditions: for ΔG / −TΔS / n (one-site binding model) / ΔH: SRC1 peptide binding, 25°C; for ΔG / −TΔS: pH 7.2; for n (one-site binding model) / ΔH: pH 7.2, average of at least three experiments ± SD
(L343F)CAR:RXR = biological target: T2, (L343F)CAR:RXR (Mus musculus, UniProt O35627, L343F); assay: ITC, SRC1 peptide binding to; parameters: species or system murine (mCAR LBD), human (RXR LBD); conditions: for ΔG / −TΔS / n (one-site binding model) / ΔH: SRC1 peptide binding, 25°C; for ΔG / −TΔS: pH 7.2; for n (one-site binding model) / ΔH: pH 7.2, average of at least three experiments ± SD
T2 sequence (O35627 117-358 L343F): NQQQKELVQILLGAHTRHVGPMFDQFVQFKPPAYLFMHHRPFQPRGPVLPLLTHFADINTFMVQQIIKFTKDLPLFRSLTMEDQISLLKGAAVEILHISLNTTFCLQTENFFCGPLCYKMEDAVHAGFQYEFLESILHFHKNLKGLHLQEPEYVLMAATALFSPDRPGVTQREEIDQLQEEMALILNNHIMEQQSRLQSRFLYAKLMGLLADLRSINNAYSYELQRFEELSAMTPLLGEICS
T2 sequence (P19793 225-462 partner limits assumed): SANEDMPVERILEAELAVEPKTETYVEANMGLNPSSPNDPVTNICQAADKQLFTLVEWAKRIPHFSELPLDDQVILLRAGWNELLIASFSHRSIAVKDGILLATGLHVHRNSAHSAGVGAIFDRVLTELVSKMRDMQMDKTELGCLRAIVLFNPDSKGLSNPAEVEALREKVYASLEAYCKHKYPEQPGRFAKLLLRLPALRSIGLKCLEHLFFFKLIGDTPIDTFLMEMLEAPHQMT

CAR:(W282F)RXR = assay: steady-state tryptophan fluorescence quenching, CAR:; format: binding, murine (mCAR LBD), human (RXR LBD); conditions: 1.0 μM protein (Figure S2); excitation 295 nm; pH 8.0
CAR:RXR [2] = biological target: T1, CAR:RXR; assay: effect of CAR ligands on 9-cis-retinoic acid; format: binding, murine (mCAR LBD), human (RXR LBD); conditions: fluorescence quenching at 340 nm upon titrating 9c into CAR:RXR
CAR:(W305F)RXR = assay: steady-state tryptophan fluorescence quenching, CAR:; format: binding, murine (mCAR LBD), human (RXR LBD); conditions: 1.0 μM protein (Figure S2); excitation 295 nm; pH 8.0
Summary of the method: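 Human RXR LBD (residues 225–462) carrying W305F, co-expressed with CAR LBD in E. coli BL21(DE3) Gold (0.5 mM IPTG, 20 h, 20°C). Heterodimer purified by Ni-NTA, then size exclusion in 20 mM Tris-HCl pH 8.0, 250 mM NaCl, 2.5 mM EDTA, 5.0 mM DTT. Steady-state emission scanned 305–400 nm and compared with wild-type and W282F heterodimers at 340 nm.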

[3] = residues 327–358 (H10, H11, H12)
[4] = SRC1 peptide binding in the presence of meclizine (ten-fold excess), 25°C, pH 7.2
[5] = SRC1 peptide binding in the presence of meclizine (ten-fold excess), 25°C, pH 7.2, average of at least three experiments ± SD

T1 sequence (O35627 117-358, other chains not shown): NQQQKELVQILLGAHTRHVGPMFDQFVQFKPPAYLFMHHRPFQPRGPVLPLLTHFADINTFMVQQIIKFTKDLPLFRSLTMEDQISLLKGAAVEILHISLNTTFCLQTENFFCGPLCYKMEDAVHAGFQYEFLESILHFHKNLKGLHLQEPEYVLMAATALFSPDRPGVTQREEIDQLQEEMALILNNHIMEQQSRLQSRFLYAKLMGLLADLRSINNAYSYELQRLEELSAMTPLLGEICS
Sequence of (L343A)CAR:RXR (O35627 117-358 L343A, other chains not shown): as the sequence (O35627 117-358, other chains not shown) above, with L227A counted along it

Cc1cccc(CN2CCN(C(c3ccccc3)c3ccc(Cl)cc3)CC2)c1 (stereo not drawn) [meclizine, 1-[(4-chlorophenyl)(phenyl)methyl]-4-(3-methylbenzyl)piperazine]
agonist response (in words) (mCAR): mCAR agonist | function on human CAR (in words) (human CAR isoform): inverse agonist | transactivation by murine CAR (in words) (murine CAR; ref Huang et al., 2004): further enhanced | HDX kinetics of RXR versus unliganded CAR:RXR (in words) (RXR LBD within CAR:RXR; 84 regions of RXR): no significant differences in exchange kinetics in RXR | HDX kinetics versus unliganded CAR:RXR (in words) (CAR LBD within CAR:RXR; residues 228–245 (segment of β-sheet and H6)): significantly protected to exchange | HDX kinetics versus unliganded CAR:RXR (in words) (CAR LBD within CAR:RXR; [3]): significantly protected to exchange | affinity of ligand-bound CAR:RXR for SRC1 coactivator (in words) (CAR:RXR [1]): affinity for coactivator is less than CAR(TCPOBOP)

CC[C@H](C)[C@H](NC(=O)[C@H](CCCCN)NC(=O)[C@H](Cc1c[nH]cn1)NC(=O)[C@@H](N)CCCNC(=N)N)C(=O)N[C@@H](CC(C)C)C(=O)N[C@@H](Cc1c[nH]cn1)C(=O)N[C@@H](CCCNC(=N)N)C(=O)N[C@@H](CC(C)C)C(=O)N[C@@H](CC(C)C)C(=O)N[C@@H](CCC(N)=O)C(=O)N[C@@H](CCC(=O)O)C(=O)NCC(=O)N[C@@H](CO)C(=O)O [SRC1 peptide]
unfavorable entropy (TΔS) of SRC1 peptide binding (in words) ((L343A)CAR:RXR; (L343A)CAR:RXR, no ligand): appreciably higher unfavorable entropy (TΔS) | affinity for SRC1 peptide (in words) ((L343A)CAR:RXR; (L343A)CAR:RXR, no ligand, versus wild-type CAR): lower than wild-type CAR | ΔG ((L343A)CAR:RXR; L343A (TCPOBOP)): -7.8 kcal/mol | −TΔS ((L343A)CAR:RXR; L343A (TCPOBOP)): 3.7 kcal/mol | n (one-site binding model) ((L343A)CAR:RXR; L343A (TCPOBOP)): 0.92 ± 0.14 | ΔH ((L343A)CAR:RXR; L343A (TCPOBOP)): -11.5 ± 0.8 kcal/mol | ΔG ((L343A)CAR:RXR; L343A (no ligand)): -6.6 kcal/mol | −TΔS ((L343A)CAR:RXR; L343A (no ligand)): 4.0 kcal/mol | n (one-site binding model) ((L343A)CAR:RXR; L343A (no ligand)): 1.0 ± 0.13 | ΔH ((L343A)CAR:RXR; L343A (no ligand)): -10.6 ± 0.5 kcal/mol | ΔG (CAR:RXR [1]; [4]): -8.2 kcal/mol | −TΔS (CAR:RXR [1]; [4]): 1.7 kcal/mol | n (one-site binding model) (CAR:RXR [1]; [5]): 0.95 ± 0.08 | ΔH (CAR:RXR [1]; [5]): -9.9 ± 0.3 kcal/mol | affinity for coactivator and entropy (in words) ((L343F)CAR:RXR; (L343F)CAR:RXR, no ligand, versus wild-type complex): significantly greater affinity for coactivator and lower unfavorable entropy compared to the wild-type complex | ΔG ((L343F)CAR:RXR; L343F (androstenol)): -7.3 kcal/mol | −TΔS ((L343F)CAR:RXR; L343F (androstenol)): 2.7 kcal/mol | n (one-site binding model) ((L343F)CAR:RXR; L343F (androstenol)): 1.0 ± 0.04 | ΔH ((L343F)CAR:RXR; L343F (androstenol)): -10.0 ± 0.2 kcal/mol | ΔG ((L343F)CAR:RXR; L343F (no ligand)): -8.2 kcal/mol | −TΔS ((L343F)CAR:RXR; L343F (no ligand)): 0.30 kcal/mol | n (one-site binding model) ((L343F)CAR:RXR; L343F (no ligand)): 0.97 ± 0.05 | ΔH ((L343F)CAR:RXR; L343F (no ligand)): -8.5 ± 0.2 kcal/mol

C[C@]12CC[C@@H](O)C[C@@H]1CC[C@@H]1[C@@H]2CC[C@]2(C)C=CC[C@@H]12 [androstenol, 5α-androst-16-en-3α-ol]
ligand function on murine CAR (in words) (murine CAR; androstane metabolites, ref Forman et al., 1998): physiological inverse agonist ligands of murine CAR

Clc1cnc(Oc2ccc(Oc3ncc(Cl)cc3Cl)cc2)c(Cl)c1 [TCPOBOP, 1,4-bis[2-(3,5-dichloropyridyloxy)]benzene]
agonist response (in words) (mCAR): stronger agonist response from CAR than meclizine | tryptophan quenching of CAR:(W282F)RXR (in words) (CAR:(W282F)RXR): strong dose-dependent increase in tryptophan quenching | transactivation by murine CAR (in words) (murine CAR; ref Tzameli et al., 2000): further enhanced | effect on 9c binding to CAR:RXR (in words) (CAR:RXR [2]): do not appear to significantly affect 9-cis-retinoic acid (9c) binding to CAR:RXR | HDX kinetics of RXR versus unliganded CAR:RXR (in words) (RXR LBD within CAR:RXR; RXR residues 416–432 (helix H10)): significant reduction in HDX kinetics | overall impact on conformational dynamics of CAR (in words) (CAR LBD within CAR:RXR; differential HDX, TCPOBOP compared with meclizine): broader and of greater magnitude than that of meclizine | HDX kinetics versus unliganded CAR:RXR (in words) (CAR LBD within CAR:RXR; residues 143–178 (helices H2′, H2″, parts of H3)): significant protection from exchange | HDX kinetics versus unliganded CAR:RXR (in words) (CAR LBD within CAR:RXR; [3]): most significant reductions in HDX behavior | HDX exchange kinetics, residues 339–345 in CAR (in words) (CAR LBD within CAR:RXR; residues 339–345, CAR(TCPOBOP):RXR compared with CAR(meclizine):RXR): greater magnitude reduction in exchange kinetics | affinity of ligand-bound CAR:RXR for SRC1 coactivator (in words) (CAR:RXR [1]): higher affinity for coactivator than meclizine | tryptophan fluorescence response of CAR:(W305F)RXR (in words) (CAR:(W305F)RXR): no significant response
